Results: ChEMBL document CHEMBL1149351, “4-Amino-2-alkyl-butyramides as small molecule CCR2 antagonists with favorable pharmacokinetic properties” (Bioorg Med Chem Lett, 2006)

Key:
[1] = target: T1, C-C chemokine receptor type 2 (Homo sapiens, UniProt P41597); experiment: Activity at CCR2b by calcium flux based FLIPR assay in CHO cells; format: functional, cell-based
Target sequence in this assay (P41597 whole entry): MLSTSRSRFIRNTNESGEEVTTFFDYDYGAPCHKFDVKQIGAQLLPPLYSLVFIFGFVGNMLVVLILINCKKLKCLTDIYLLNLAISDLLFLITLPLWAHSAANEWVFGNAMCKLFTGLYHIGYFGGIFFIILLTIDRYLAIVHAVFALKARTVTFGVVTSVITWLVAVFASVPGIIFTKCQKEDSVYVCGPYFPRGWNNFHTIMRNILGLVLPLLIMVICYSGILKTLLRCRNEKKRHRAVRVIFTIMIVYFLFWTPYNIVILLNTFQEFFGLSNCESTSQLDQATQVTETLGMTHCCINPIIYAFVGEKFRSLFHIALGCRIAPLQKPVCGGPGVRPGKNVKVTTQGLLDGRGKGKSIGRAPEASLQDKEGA

[2] = target: T1, C-C chemokine receptor type 2; experiment: Displacement of [125I]MCP-1 from human CCR2b expressed in human monocyte cells; format: cell-based
Procedure, shortened: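 Human monocytes (5 × 10⁴) incubated with ¹²⁵I-hMCP-1 (20–50 pM; 2200 Ci/mmol) plus varying unlabeled competitor, 60 min at room temperature, in 50 mM HEPES, 5 mM MgCl₂, 1 mM CaCl₂, pH 7.4. Stopped by filtration on PEI-presoaked GF/B filters, washed with 25 mM HEPES pH 7.5/500 mM NaCl, then scintillation counted. Means of at least two separate experiments.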
Target sequence in this assay (P41597 whole entry): as above

[3] = target: T1, C-C chemokine receptor type 2; experiment: Displacement of [125I]MCP-1 from human CCR2b expressed in CHO cells; format: cell-based
Target sequence in this assay (P41597 whole entry): as above

[4] = target: T1, C-C chemokine receptor type 2; experiment: Inhibition of [125I]MCP-1 binding to human CCR2b expressed in human monocyte cells at 1 uM; format: cell-based
Procedure, shortened: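 Competition binding on human monocytes (5 × 10⁴ cells) with ¹²⁵I-hMCP-1 (20–50 pM) in 50 mM HEPES, 5 mM MgCl₂, 1 mM CaCl₂, pH 7.4, for 60 min at room temperature. Stopped by filtration through filters presoaked in 0.1% polyethyleneimine, washed with 25 mM HEPES pH 7.5 plus 500 mM NaCl. Bound label read by scintillation counting. Mean of at least two separate experiments.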
Target sequence in this assay (P41597 whole entry, looked up): as the sequence (P41597 whole entry) above

[5] = target: T1, C-C chemokine receptor type 2; experiment: Inhibition of [125I]MCP-1 binding to human CCR2b expressed in CHO cells at 1 uM; format: cell-based
Target sequence in this assay (P41597 whole entry, looked up): as the sequence (P41597 whole entry) above

[6] = target: T2, C-C chemokine receptor type 3 (Homo sapiens) (UniProt P51677); experiment: Inhibition of human CCR3 at 4 uM
T2 sequence (whole entry): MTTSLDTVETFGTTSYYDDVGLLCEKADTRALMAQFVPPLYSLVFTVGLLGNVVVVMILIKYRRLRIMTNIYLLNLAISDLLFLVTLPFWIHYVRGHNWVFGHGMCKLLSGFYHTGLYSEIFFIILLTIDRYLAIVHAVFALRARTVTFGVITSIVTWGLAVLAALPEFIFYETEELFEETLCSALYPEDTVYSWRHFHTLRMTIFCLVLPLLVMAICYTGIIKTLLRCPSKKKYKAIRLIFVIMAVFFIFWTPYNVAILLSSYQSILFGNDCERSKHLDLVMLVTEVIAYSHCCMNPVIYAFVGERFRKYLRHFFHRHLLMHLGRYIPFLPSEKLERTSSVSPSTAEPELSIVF

[7] = Clearance in Sprague-Dawley rat at 1 mg/kg, iv; format: ADME, organism-based; parameters: dose 1 mg/kg, route intravenous; conditions: in vivo
Rattus norvegicus [8] = experiment: Oral bioavailability in Sprague-Dawley rat at 3 mg/kg, po; format: ADME, organism-based; conditions: in vivo
[9] = Half life in Sprague-Dawley rat at 1 mg/kg, iv; format: ADME, organism-based; parameters: dose 1 mg/kg, route intravenous; conditions: in vivo
[10] = target: C-C chemokine receptor type 5 (Homo sapiens) (UniProt P51681); experiment: Inhibition of CCR5 at 1 uM
Rattus norvegicus [11] = experiment: AUC in Sprague-Dawley rat at 1 mg/kg, iv; format: ADME, organism-based, Plasma; parameters: dose 1 mg/kg, route intravenous; conditions: in vivo
[12] = Volume of distribution in Sprague-Dawley rat at 1 mg/kg, iv; format: ADME, organism-based; parameters: dose 1 mg/kg, route intravenous; conditions: in vivo, read-out: Vdss
[13] = target: T3, C-C chemokine receptor type 1 (Homo sapiens) (UniProt P32246); experiment: Inhibition of human CCR1 at 1 uM
T3 sequence (whole entry): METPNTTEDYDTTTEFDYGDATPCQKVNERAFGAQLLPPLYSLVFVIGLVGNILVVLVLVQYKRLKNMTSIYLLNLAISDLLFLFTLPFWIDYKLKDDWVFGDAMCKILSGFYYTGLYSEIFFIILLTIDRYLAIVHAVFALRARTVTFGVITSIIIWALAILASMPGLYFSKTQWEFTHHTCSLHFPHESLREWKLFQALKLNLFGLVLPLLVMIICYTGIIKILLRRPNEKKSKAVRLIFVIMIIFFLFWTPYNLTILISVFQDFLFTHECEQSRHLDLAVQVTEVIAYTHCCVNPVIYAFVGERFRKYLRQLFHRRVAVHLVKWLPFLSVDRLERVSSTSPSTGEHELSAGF

Rattus norvegicus [14] = experiment: AUC in Sprague-Dawley rat at 3 mg/kg, po; format: ADME, organism-based, Plasma; parameters: dose 3 mg/kg, route oral; conditions: in vivo
Rattus norvegicus [15] = experiment: Tmax in Sprague-Dawley rat at 3 mg/kg, po; format: ADME, organism-based; parameters: dose 3 mg/kg, route oral; conditions: in vivo
[16] = target: C-C chemokine receptor type 8 (Homo sapiens) (UniProt P51685); experiment: Inhibition of CCR8 at 1 uM
[17] = target: C-X-C chemokine receptor type 4 (Homo sapiens) (UniProt P61073); experiment: Inhibition of human CXCR4 at 1 uM
[18] = Cmax in Sprague-Dawley rat at 3 mg/kg, po; format: ADME, organism-based; parameters: dose 3 mg/kg, route oral; conditions: in vivo

Chain of C-C chemokine receptor type 5 (Homo sapiens) (P51681 whole entry, looked up): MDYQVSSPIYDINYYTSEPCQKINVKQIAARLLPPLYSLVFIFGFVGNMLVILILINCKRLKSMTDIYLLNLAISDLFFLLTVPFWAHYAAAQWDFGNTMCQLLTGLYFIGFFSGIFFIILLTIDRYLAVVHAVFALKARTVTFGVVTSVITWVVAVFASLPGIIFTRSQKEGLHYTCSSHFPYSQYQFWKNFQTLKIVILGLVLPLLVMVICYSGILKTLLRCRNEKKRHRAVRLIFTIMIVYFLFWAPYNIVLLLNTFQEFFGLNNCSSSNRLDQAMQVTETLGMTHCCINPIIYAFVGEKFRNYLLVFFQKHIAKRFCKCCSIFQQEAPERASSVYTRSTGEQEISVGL
Chain of C-C chemokine receptor type 8 (Homo sapiens) (P51685 whole entry): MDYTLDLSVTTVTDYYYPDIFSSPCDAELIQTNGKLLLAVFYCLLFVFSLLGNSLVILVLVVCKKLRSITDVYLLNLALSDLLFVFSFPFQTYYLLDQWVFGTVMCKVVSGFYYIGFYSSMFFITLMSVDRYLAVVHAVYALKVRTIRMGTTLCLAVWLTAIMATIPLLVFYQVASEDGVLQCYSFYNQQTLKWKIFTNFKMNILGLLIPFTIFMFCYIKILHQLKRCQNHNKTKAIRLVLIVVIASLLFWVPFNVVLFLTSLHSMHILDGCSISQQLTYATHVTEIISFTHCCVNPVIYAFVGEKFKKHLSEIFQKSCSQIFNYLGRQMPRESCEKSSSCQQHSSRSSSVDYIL
Chain of C-X-C chemokine receptor type 4 (Homo sapiens) (P61073 whole entry): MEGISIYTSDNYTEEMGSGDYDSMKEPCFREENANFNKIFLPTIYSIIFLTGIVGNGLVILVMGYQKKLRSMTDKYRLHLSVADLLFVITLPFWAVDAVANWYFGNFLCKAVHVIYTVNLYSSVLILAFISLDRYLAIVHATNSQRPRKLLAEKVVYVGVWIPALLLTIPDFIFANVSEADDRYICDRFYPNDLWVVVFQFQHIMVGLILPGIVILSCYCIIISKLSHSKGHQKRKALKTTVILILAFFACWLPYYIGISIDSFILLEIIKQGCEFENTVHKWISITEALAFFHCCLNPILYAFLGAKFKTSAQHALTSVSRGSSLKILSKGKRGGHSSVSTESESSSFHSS

Structure (SMILES)	IC50 [2] [nM]	IC50 [3] [nM]	also measured
C[C@H]1CN(CC[C@H](C(=O)NCc2cc(C(F)(F)F)cc(C(F)(F)F)c2)C2CCC2)CC[C@@]12C=Cc1ccccc12	12	28	IC50 [1]: 11 nM
CC(O)C(CCN1CCC(c2ccc(F)cc2)CC1)C(=O)NCc1cc(C(F)(F)F)cc(C(F)(F)F)c1 (stereo not drawn)	462		
CC[C@H]1CN(CC[C@H](C(=O)NCc2cc(C(F)(F)F)cc(C(F)(F)F)c2)c2ccc(F)cc2)CC[C@@]12C=Cc1ccccc12		437	
C[C@H]1CN(CC[C@H](C(=O)NCc2cc(C(F)(F)F)cc(C(F)(F)F)c2)c2ccc(F)cc2)CC[C@@]12C=Cc1ccccc12		67	
C=CC[C@H](CCN1CCC(c2ccccc2)CC1)C(=O)NCc1cc(C(F)(F)F)cc(C(F)(F)F)c1	216	642	
O=C(CCCN1CCC2(C=Cc3ccccc32)CC1)NCc1cc(C(F)(F)F)cc(C(F)(F)F)c1		570	inhibition [4]: 80%
CC(=O)Nc1ncc(S(=O)(=O)NC(CCN2CCC3(C=Cc4ccccc43)CC2)C(=O)NCc2cc(C(F)(F)F)cc(C(F)(F)F)c2)s1 (stereo not drawn)			inhibition [5]: 45%
C[C@H]1CN(CC[C@@H](C(=O)NCc2cc(C(F)(F)F)cc(C(F)(F)F)c2)C2CC2)CC[C@@]12C=Cc1ccccc12	13	80	
C=CC[C@H](CCN1CCC2(C=Cc3ccccc32)CC1)C(=O)NCc1cc(C(F)(F)F)cc(C(F)(F)F)c1	37	193	
CC(=O)N1CCCC(C(CCN2CCC3(C=Cc4ccccc43)CC2)C(=O)NCc2cc(C(F)(F)F)cc(C(F)(F)F)c2)C1 (stereo not drawn)	80	660	
O=C1NCC(C(=O)NC(CCN2CCC3(C=Cc4ccccc43)CC2)C(=O)NCc2cc(C(F)(F)F)cc(C(F)(F)F)c2)N1 (stereo not drawn)		525	
COC(=O)C[C@H](CCN1CCC(c2ccccc2)CC1)C(=O)NCc1cc(C(F)(F)F)cc(C(F)(F)F)c1			inhibition [5]: 42%
C[C@H](CCN1CCC2(C=Cc3ccccc32)CC1)C(=O)NCc1cc(C(F)(F)F)cc(C(F)(F)F)c1	37	231	
C[C@@H](CCN1CCC2(C=Cc3ccccc32)CC1)C(=O)NCc1cc(C(F)(F)F)cc(C(F)(F)F)c1	86	605	
CC(C)[C@@H](CCN1CCC2(C=Cc3ccccc32)CC1)C(=O)NCc1cc(C(F)(F)F)cc(C(F)(F)F)c1	72	349	
C[C@H]1CN(CCCC(=O)NCc2cc(C(F)(F)F)cc(C(F)(F)F)c2)CC[C@@]12C=Cc1ccccc12	93	173	
O=C(NCc1cc(C(F)(F)F)cc(C(F)(F)F)c1)[C@@H](CCN1CCC(c2ccccc2)CC1)C1CC1	129	285	
O=C(NCc1cc(C(F)(F)F)cc(C(F)(F)F)c1)C(CCN1CCC2(C=Cc3ccccc32)CC1)C1CC1 (stereo not drawn)	38	69	

Structure (SMILES)	IC50 [2] [nM]	IC50 [3] [nM]	also measured
O=C(NCc1cc(C(F)(F)F)cc(C(F)(F)F)c1)[C@@H](CCN1CCC(c2ccc(F)cc2)CC1)C1CC1	72	280	
C[C@H]1CN(CC[C@H](CC2CC2)C(=O)NCc2cc(C(F)(F)F)cc(C(F)(F)F)c2)CC[C@@]12C=Cc1ccccc12	9	25	IC50 [1]: 3 nM
CS(=O)(=O)NC(CCN1CCC2(C=Cc3ccccc32)CC1)C(=O)NCc1cc(C(F)(F)F)cc(C(F)(F)F)c1 (stereo not drawn)		244	
O=C(NCc1cc(C(F)(F)F)cc(C(F)(F)F)c1)C(CCN1CCC2(C=Cc3ccccc32)CC1)NS(=O)(=O)C(F)(F)F (stereo not drawn)		125	
COC(=O)C[C@@H](CCN1CCC(c2ccccc2)CC1)C(=O)NCc1cc(C(F)(F)F)cc(C(F)(F)F)c1			inhibition [5]: 38%
COC(=O)NC(CCN1CCC2(C=Cc3ccccc32)CC1)C(=O)NCc1cc(C(F)(F)F)cc(C(F)(F)F)c1 (stereo not drawn)		805	
O=C(NCc1cc(C(F)(F)F)cc(C(F)(F)F)c1)C(CCN1CCC2(C=Cc3ccccc32)CC1)C1CCCCC1 (stereo not drawn)	73	160	
CC(C)[C@H](CCN1CCC2(C=Cc3ccccc32)CC1)C(=O)NCc1cc(C(F)(F)F)cc(C(F)(F)F)c1	47	204	
CCC[C@H](CCN1CCC(c2ccccc2)CC1)C(=O)NCc1cc(C(F)(F)F)cc(C(F)(F)F)c1	42	126	
CS(=O)(=O)N1CCCC(C(CCN2CCC3(C=Cc4ccccc43)CC2)C(=O)NCc2cc(C(F)(F)F)cc(C(F)(F)F)c2)C1 (stereo not drawn)		783	inhibition [4]: 70%
CC(O)C(CCN1CC[C@@]2(C=Cc3ccccc32)[C@@H](C)C1)C(=O)NCc1cc(C(F)(F)F)cc(C(F)(F)F)c1 (stereo partly drawn)	48		
O=C(NCc1cc(C(F)(F)F)cc(C(F)(F)F)c1)[C@@H](CCN1CCC2(C=Cc3ccccc32)CC1)C1CC1	15	98	
NC(CCN1CCC2(C=Cc3ccccc32)CC1)C(=O)NCc1cc(C(F)(F)F)cc(C(F)(F)F)c1 (stereo not drawn)			inhibition [5]: 33%
O=CNC(CCN1CCC2(C=Cc3ccccc32)CC1)C(=O)NCc1cc(C(F)(F)F)cc(C(F)(F)F)c1 (stereo not drawn)			inhibition [5]: 25%
O=C(NCc1cc(C(F)(F)F)cc(C(F)(F)F)c1)C(CCN1CCC2(C=Cc3ccccc32)CC1)Cc1ccccc1 (stereo not drawn)	232	298	
O=C(NCc1cc(C(F)(F)F)cc(C(F)(F)F)c1)C(CCN1CCC2(C=Cc3ccccc32)CC1)NS(=O)(=O)c1ccccc1 (stereo not drawn)			inhibition [5]: 7%
C[C@H]1CN(CC[C@H](C(=O)NCc2cc(C(F)(F)F)cc(C(F)(F)F)c2)C2CC2)CC[C@@]12C=Cc1ccccc12	4	14	inhibition [6]: 3%; clearance [7]: 7.36 mL/min/kg; F (Rattus norvegicus [8]): 98%; half-life [9]: 4.11 h; IC50 [1]: 4 nM; inhibition [10]: 38%; AUC (Rattus norvegicus [11]): 4.17 µM·h; Vd [12]: 2.19 L/kg; inhibition [13]: -5%; AUC (Rattus norvegicus [14]): 4.08 µM·h; Tmax (Rattus norvegicus [15]): 4.67 µM; inhibition [16]: 9%; inhibition [17]: 8%; Cmax [18]: 1580 nM
O=C(NCc1cc(C(F)(F)F)cc(C(F)(F)F)c1)C(CCN1CCC2(C=Cc3ccccc32)CC1)NS(=O)(=O)c1cccs1 (stereo not drawn)			inhibition [5]: 20%
